# Measurements: the EternaBench riboswitch data
# Tested on: MS2 coat protein
# Test: apparent Kd, MS2 coat protein; higher = weaker binding; RNA-MaP array; FMN 200 µM where present
# Method in brief: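 Apparent Kd: the median of filtered binding-curve fits from single clusters. Designs were transcribed on Illumina sequencing-chip clusters by stalled E. coli RNA polymerase and titrated with SNAP-549-labelled MS2 coat protein from 0.7 or 1.5 nM, doubling to 3 µM, in 100 mM Tris-HCl pH 7.5, 80 mM KCl, 4 mM MgCl2, BSA, DTT, yeast tRNA and Tween-20. Each series ran without and then with constant ligand, and green signal was normalised to red-channel RNA signal and control-cluster median Fmax.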
# [1] = designed as: OFF switch for flavin mononucleotide, no ligand
# [2] = ligand present: flavin mononucleotide, designed as: OFF switch for flavin mononucleotide
# [3] = designed as: ON switch for flavin mononucleotide, no ligand
# [4] = ligand present: flavin mononucleotide, designed as: ON switch for flavin mononucleotide
Sequence,apparent Kd [1] [nM],apparent Kd [2] [nM],apparent Kd [3] [nM],apparent Kd [4] [nM]
AAUAAAUAGGAGGAUAUCGUAUCGGAAACGAUACGAGAAGGUCUAACAUGAGGAUCACCCAUGUUCCUCAAUAA,33.1,95.8,,
AGUAGUUUAACAUGAGGAUCACCCAUGUAUCUAUCUGUAACCUAGGAUAUGGACGUUGUAUUUAACCAGAAGGAGGAUCGUUUA,,,28.5,17
AUAUAUAUAUCAGGAUAUGGACAGGCCUGUUCGUAUUAAGACAGUAACAUGAGGAUCACCCAUGUCCAGAAGGGAUAUAUAUAU,83.9,50,,
GGAGGACGAAACAUGAGGAUCACCCAUGUGUUAUAAUUAAUAUAGGAUAUGUUUAUACUUUUUGGGCAGAAGGAUGAUAAUGCC,,,19.6,16.1
UGUCGGAGCAGAGGAUAUUACAUGAGGAUCACCCAUGUAUGAACCAAUAGCAGGAAACAGCAAUGUAAGAAGGCUGCUCCGACA,10.3,77.4,,
GUGGUGCAUAUACGUGGAUGUACAUGAGGAUCACCCAUGUAAGAGGAUAUGCGGAUACUAGCUCAGCAGAAGGCUUACAAAUGC,9.75,27.5,,
AAAGUCGGAAGAUAAUAAUGAAUACAUGAGGAUCACCCAUGUAAGGAUAUGCAGUGGAAUACACUGCAGAAGGUACAAACCGAC,14.7,19.8,,
AGAAACUACGAGAAGGACAUGAGAACCUUCAAUUACAUGAGGAUCACCCAUGUAGGAUAUCGUAGUUUCAGGAUCGUGAGAUCA,12.7,86,,
GUUAAGGUAGGAUAUACGAUAAUAUAGGGUAGAUAUAUAACACAUGAGGAUCACCCAUGUAGAAGGACCAAUUG,30.2,85.7,,
AGAAGACAUGAGGAUCACCCAUGUGCACGUGGAGGAGGAUAUGCUAGUAGAAGAUAGAAUGCAGAAGGCCUAAGAA,,,88,85.6
CGGCAUGUCUGAGGAUAUCUGCACGUUUAGUGCAGAGAAGGCAGAACAUGAGGAUCACCCAUGUAGAUCAUUAACCGAUUAAUU,228,337,,
GUUUGUUAUUAGAAGGUGCCGGCGAGAGCCGCAACAUGAGGAUCACCCAUGUGUCGGUGACGACGCAAGGAUAUGGUGGUGGAU,,,308,140
GCGGAGAUACAGAAGGGAUAAGCCCUGGGCUAGUCAGGAUAUGUACGACGCAUCGUACAUGAGGAUCACCCAUGUAGCCGCUUG,,,322,162
GAGUGACAUGAGGAUCACCCAUGUGAGGAUAUCGGACGGACCUUGUUGGCUUCCGCCGCGAGAAGGCACCUCGG,43.9,40.2,,
UUACUCAUGUAAGGAUAUGCAGCCGAAACGGCUGUAGAAGGUACUAAAAUACAUGAGGAUCACCCAUGUCUUUUUAAUUUAGAC,,,103,74.6
CAUUAAUUCAUUAUAGUAAUUAUACAGGAUAUGUUACAUGAGGAUCACCCAUGUAUUCAUGGUAAACAGAAGGGUAAUACUAGA,12.3,22.4,,
UAAAAACAUGAGGAUCACCCAUGUGAAAAUAUGGGAGGAUAUACAAAGACGAGAGUCAAAGUAGAAGGCCUAAAAU,,,73.5,24.5
GGAAAUCAUGUAGGAUAUGCAUGGCGAAGCUACGCAGAAGGACAUGAGGAUCACCCAUGUUAUAGCUACCCAGUUAGGUGGCAA,122,172,,
UUCAUCAAUGAAGGAUAUCUAUAUCCAACAUGAGGAUCACCCAUGUUGAGGAUCACCCAUGUAAAGGAGAAGGUUAAUAUAACU,,,35.9,31.4
AAUAAUAAGGAGGAUAUCGUAUCGGAAACGAUACGAGAAGGCUUAACAUGAGGAUCACCCAUGUUCCUCAAUAA,31,74.8,,
AGCGGCGCAGACCACCGCAAAACCAGAAGGACAUGAGGAUCACCCAUGUAACAAAACAGGGCAAUGUAGGAUAUGGCAAACCCA,11.1,12.6,,
UCCACUACUGAGAAGGGAUACAUAUAAUUCUAGUCAGGAUAUCGAUACAGUGCAGCAUGAGGACAUGAGGAUCACCCAUGUAUU,,,18.9,16
UUAAAUCAUGUAGGAUAUGCAUGGCGAAGCUACGCAGAAGGACAUGAGGAUCACCCAUGUUAUAGCGACCAAGUAAGGUUGCAA,91.6,197,,
UUAUUAUAUGUAGGAUAUGCAUAUUAUUAUUAUGCAGAAGGACAUGAGGAUCACCCAUGUAUAUUAUUAUUAUAUAUUAUGUAU,36.3,61,,
GUUGUUUCUGAGGAUAUUAUUUUAUUCGAUUGAUAAGAAGGCAGUACAUGAGGAUCACCCAUGUGGGUAGUUUG,94.2,172,,
GCUGCUAUCGCAGGAUAUUACAUGGGAAAUAAGACAUGAGGAUCACCCAUGUUAAAUAUCGUAAAUAAGAAGGGCGAUAGCAGC,,,270,475
CUUCGUAUAGAGGAUAUAGGUUACUUCGGUAUCCUAGAAGGCUGUACAUGAGGAUCACCCAUGUACUUCAGAUC,11.2,16.9,,
CUGCGGUAGGAGAAGGACGGCGGGUUCUUUUCAUACAUGAGGAUCACCCAUGUAGGAUAUCCUACCUCAGGCGGCCUACUACAG,7.68,10.9,,

Sequence,apparent Kd [1] [nM],apparent Kd [2] [nM],apparent Kd [3] [nM],apparent Kd [4] [nM]
AUUUAGUGCGAGAAGGCGUGGUCACAUGAGGAUCACCCAUGUCAGUACACGAGGAUAUCGUUUCGCUGUGUAAACACAAGCGAC,,,40.3,6.15
UGAUAACAUGUAGGAUAUCCAGCAUUGACCAUCGGAGAAGGACAUGAGGAUCACCCAUGUACCGAUACAAUGGGAUAUGGGAAU,20.1,27.2,,
ACGUCACAUGAGGAUCACCCAUGUCAGGCCGGACUAGGAUAUUAUCAUGCAGCGUGACCGUGAGAAGGAGUUGGAU,,,104,82.2
UGGUACUAGGGAGGAUAUGGGAAGAUACAUGAGGAUCACCCAUGUUUAAGAAUGCCGAGAGGCAAUUAGAAGGCCCUAGUACCU,,,983,148
AGGCGGGUAGGAUAUGCGUACUUACGGGAAAGCUGAAUGGUACAUGAGGAUCACCCAUGUAGAAGGGCUCUGAA,18.3,27,,
GGAUAGGACAGAGGAUAUACGUGCUAGAGAUACUAGCAAAAUUUCCGCACAUGAGGAUCACCCAUGUAGAAGGCUGUCCUAUCG,5.82,9.26,,
CCAUAUAAAUAAGGAUAUUAAGUUGAUUAUCCUCAAACAUGAGGAUCACCCAUGUAUAGUCUUAUUAAGAAGGUAUAGUGUUGG,,,608,545
AAAAUACAUGAGGAUCACCCAUGUUAGGAUAUCCAAGGUCUGACCCUCAGGGUCAGAAGGAGAAGGGAUGUGGU,56.7,67.7,,
AAUUAUUUACAGAAGGAGUAAGAUUAUGUAUUACUAGGAUAUGUAAACAUGAGGAUCACCCAUGUGUUUGUAGGUUUUUUAUGU,13.4,7.79,,
UAGGGCGAGUUAUGUACAAGAUACAUGAGGAUCACCCAUGUGUAGGAUAUGACCCUCAUCGCUGGUCAGAAGGGCACGAGAAUC,234,314,,
AAAAAGCGAGGAUAUACAUGAGGAUCACCCAUGUGAAAGUCGAAAAAAAAGACAAAAAGUAGAAGGCGCAAAAA,23.2,26.7,,
UGUCUCAGAGGAUAUACAGGUGUAGAUCCUUUAGACCCUUGACAUGAGGAUCACCCAUGUAGAAGGCUGCAGAC,69.4,26.4,,
GUCGGAAACGACAAAAGUAGCAUACGAGAAGGCUGAUCCACGACAUGAGGAUCACCCAUGUAGUUAGAGGAUAUUGGAUGCUAC,,,61.6,12.9
AAGUCUGGACGAGGAUAUCAGUUGUAUCUGGCGUCAACAUGAGGAUCACCCAUGUUGCAAUAGGGUGAGAAGGCGUUUGGGCAA,,,41.6,19.1
AAAAAACAUGAGGAUCACCCAUGUGAGGAUAUCGGAAAAAAAAAAAAAAAAAAAAAAACGAGAAGGCACAAAAA,60.8,71.7,,
GUUCUGUUAGGAUAUUGGAAAUCCGUAGCUGUGGCGCGCUUCAAGAAGGAACAUGAGGAUCACCCAUGUGAAAU,25,25.4,,
AUUACAAUUUUAUACAUGAGGAUCACCCAUGUUAUAAGUCAUGAGGAUAUGGUAUUGUAGUUAUUCCAGAAGGCAUUUAGCUAA,,,8.75,7.64
AUAUCUUACCAAGGAUAUUUAAGAUUUGUGUAGACAUGAGGAUCACCCAUGUGGCCUUAGUCACGGGAGAAGGUGGUUUGAUAU,,,878,493
CGAGUACAUGAGGAUCACCCAUGUAAUGAAUUGUCAGGAUAUGGAGAUUGAUGACAUGCGCCAGAAGGGACAUCUG,,,49.7,40.8
CUAUUAUUGAUCCAUUUUUUCAACAUGAGGAUCACCCAUGUGCAGGAUAUCGUGAUUAUUAUCAACGAGAAGGGCAAAUUCACG,45.7,149,,
UUGGACGUCGUAGGAUAUGUAGGAUAUUCCUACAUGAGGAUCACCCAUGUUGACAUGCAAGAAGGACAGAAGGACGAUGUCCAU,,,240,6.54
AAAGUACAUGAGGAUCACCCAUGUUGAAAAAAUCGAGGAUAUGCGAAAAAAAAAAAAAAAGCAGAAGGUGAAAAAA,,,49,42.4
CAUGGCACGUAGGAUAUCUCGCAGCCCGGCUGCAGAGAAGGACGUACAUGAGGAUCACCCAUGUAUGAUCCAAA,24.5,49.2,,
GGUUGGCGAGGAUAUACAUGAGGAUCACCCAUGUGGUCCUGUGGCUGAUCUUGCCUUUGUAGAAGGCGCGGAUC,49.7,53.6,,
CCGCAGUUAGGAUAUACAUGAGGAUCACCCAUGUGUCCAUCUGUAAUAAGACAGGAUAGUAGAAGGAACUGGCG,14.8,25.9,,
AUCAGCUCGUCAGGAUAUACGUCACUGCGUCACCAGUGUGGUAAGAUCACAUGAGGAUCACCCAUGUAGAAGGGACGAGCUGAU,15.4,287,,
CUGGUUGUCGUAGGAUAUGUAGGAUAUUCCUACAUGAGGAUCACCCAUGUUCGCAUGGAAGAAAGACAGAAGGACGAUGACCAU,,,1190,52.2
